Laboratory results taken from ChEMBL document CHEMBL1124851, “Synthesis of (R)-(-)- and (S)-(+)-4-fluorodeprenyl and (R)-(-)- and (S)-(+)-[N-11C-methyl]-4-fluorodeprenyl and positron emission tomography studies in baboon brain” (J Med Chem, 1990).

Legend:
[1] = Peak plasma radioactivity for the carbon-11 labeled compound was determined at 1.5 min after injection in baboon; (Range = 0.08-0.11); assay type: ADME, cell-free; conditions: papio hamadryas, 0.025 h
[2] = Peak plasma radioactivity for the carbon-11 labeled compound was determined at 0.5 min after injection in baboon; (Range = 0.08-0.11); assay type: ADME, cell-free; conditions: papio hamadryas
[3] = The amount of unchanged tracer in baboon plasma was determined 1 min after injection of the carbon-11 labeled compound; assay type: ADME, cell-free; conditions: papio hamadryas, read-out: Unchanged tracer
In short: (§1)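 Arterial plasma was sampled at 1, 10, 30 and 60 min after tracer injection in the baboon. Unchanged [N-11C-methyl]-4-fluorodeprenyl was measured by HPLC on a C18 Spherisorb 5 ODS column (250 × 4.6 mm). Mobile phase was methanol–0.05 N ammonium formate (70–30%) at 1 mL/min, with UV at 254 nm. Results are given as percent unchanged tracer.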

[4] = The absolute striatal uptake of the carbon-11 labeled compound at 60 min was determined in baboon; assay type: ADME; conditions: papio hamadryas, 1 h
In short: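 PET in one young adult female baboon (Papio anubis, 12.6 kg). Anaesthesia was ketamine (10 mg/kg), then isoflurane/nitrous oxide maintenance. The same animal was used for three experiments, at least two weeks apart.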

[5] = The amount of unchanged tracer in baboon plasma was determined 10 min after injection of the carbon-11 labeled compound; assay type: ADME, cell-free; conditions: papio hamadryas, read-out: Unchanged tracer; in short: as §1
[6] = The amount of unchanged tracer in baboon plasma was determined 30 min after injection of the carbon-11 labeled compound; assay type: ADME, cell-free; conditions: papio hamadryas, read-out: Unchanged tracer; in short: as §1
[7] = The amount of unchanged tracer in baboon plasma was determined 60 min after injection of the carbon-11 labeled compound; assay type: ADME, cell-free; conditions: papio hamadryas, read-out: Unchanged tracer; in short: as §1
Monoamine oxidase = biological target: T1, Monoamine oxidase (Homo sapiens, UniProt P21397+P27338); assay: In vitro inhibitory activity against Monoamine oxidase in baboon brain was determined; assay type: tissue-based, Papio hamadryas; conditions: target entry is the homologue from another species
T1 sequence (P21397 whole entry): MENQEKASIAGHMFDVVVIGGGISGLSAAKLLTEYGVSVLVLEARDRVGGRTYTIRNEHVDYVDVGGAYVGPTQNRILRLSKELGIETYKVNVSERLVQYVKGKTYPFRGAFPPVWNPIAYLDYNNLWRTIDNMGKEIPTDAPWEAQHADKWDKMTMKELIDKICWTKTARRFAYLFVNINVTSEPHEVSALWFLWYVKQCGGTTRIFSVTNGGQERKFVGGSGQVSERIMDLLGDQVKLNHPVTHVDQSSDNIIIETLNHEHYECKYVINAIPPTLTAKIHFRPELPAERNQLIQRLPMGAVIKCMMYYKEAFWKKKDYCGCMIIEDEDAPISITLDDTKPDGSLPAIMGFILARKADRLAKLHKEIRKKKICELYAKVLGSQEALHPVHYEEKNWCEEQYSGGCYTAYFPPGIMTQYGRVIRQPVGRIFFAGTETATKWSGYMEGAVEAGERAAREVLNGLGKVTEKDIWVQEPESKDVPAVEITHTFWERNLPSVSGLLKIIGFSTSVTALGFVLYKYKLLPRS
T1 sequence (P27338 whole entry): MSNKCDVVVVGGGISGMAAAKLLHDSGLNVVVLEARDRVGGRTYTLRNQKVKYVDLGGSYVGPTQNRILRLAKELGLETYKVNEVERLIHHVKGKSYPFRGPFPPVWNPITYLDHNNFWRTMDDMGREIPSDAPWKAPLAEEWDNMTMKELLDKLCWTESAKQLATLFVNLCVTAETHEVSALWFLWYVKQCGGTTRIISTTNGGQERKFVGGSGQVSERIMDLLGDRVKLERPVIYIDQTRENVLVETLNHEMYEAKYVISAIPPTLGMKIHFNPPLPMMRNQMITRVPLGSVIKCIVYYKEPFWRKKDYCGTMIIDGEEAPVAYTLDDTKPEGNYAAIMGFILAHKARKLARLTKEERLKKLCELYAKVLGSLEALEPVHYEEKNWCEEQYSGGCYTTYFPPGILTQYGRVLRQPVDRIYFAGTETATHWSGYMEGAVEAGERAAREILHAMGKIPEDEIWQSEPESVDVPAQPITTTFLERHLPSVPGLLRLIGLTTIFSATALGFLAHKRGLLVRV

Structure (SMILES)	Peak radioactivity in blood [1]	Peak radioactivity in blood [2]	remaining at 1 min [3]	% injected dose/cm3 [4]	remaining at 10 min [5]	remaining at 0.5 h [6]	remaining at 1 h [7]	IC50 (Monoamine oxidase)	Uptake [4]
C#CCN([11CH3])[C@H](C)Cc1ccc(F)cc1	0.01 % injected dose cm**-3	0.11 % injected dose cm**-3	96%	0.053%	50%	20%	14%		
C#CCN(C)[C@H](C)Cc1ccc(F)cc1								41.7 nM	
C#CCN(C)[C@@H](C)Cc1ccc(F)cc1	0.01 % injected dose cm**-3	0.11 % injected dose cm**-3	98%	0.021%	61%	30%	22%		
C#CCN(C)C(C)Cc1ccc(F)cc1 (stereo not drawn)	0.01 % injected dose cm**-3	0.11 % injected dose cm**-3	96%		43%	16%	15%		0.041 % injected dose cm**-3
C#CCN(C)[C@H](C)Cc1ccccc1 [SELEGILINE]									0.057%
